The target in series [1] is T1, Neuronal acetylcholine receptor subunit alpha-7 (Rattus norvegicus, UniProt Q05941). The experiment in a line: (§1) Inhibition of [125I]alpha-bungarotoxin binding to rat nicotinic acetylcholine receptor alpha7.
For series [2], the target named is T1, Neuronal acetylcholine receptor subunit alpha-7. The series is described as §1. The method, boiled down: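 Membranes from Wistar rat hippocampus made by sucrose homogenisation and differential centrifugation, then resuspended in 118 mM NaCl, 4.8 mM KCl, 2.5 mM CaCl2, 1.2 mM MgCl2, 20 mM Na-HEPES pH 7.5. Incubated with [125I]-α-bungarotoxin plus compounds, 37 °C, 3 h. Bound label collected by filtration. Nonspecific binding defined with 100 µM (−)-nicotine.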
This is another data set of the same source.

Series [3] in a line: Area under plasma concentration time curve 24 hours after peroral dosing of 1.0 mg/kg (AUC) in rats (N=4). Type of series: ADME, organism-based. On the set-up: dose 1 mg/kg, route oral. The settings on record: rat, po. Summed up:
(§2)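 Rats (N=4) given a single oral dose; plasma sampled over 24 h. AUC0-24h estimated from the plasma concentration-time curve and Cmax taken as the peak plasma level. Reported as mean ± SD.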

For series [4], the target named is Neuronal acetylcholine receptor; alpha4/beta2 (Rattus norvegicus, UniProt P09483+P12390). The experiment in a line: Inhibition of [3H]cytisine binding to nicotinic acetylcholine receptor alpha4-beta2 from rat cerebral cortex. It is filed as tissue-based. The method, boiled down: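 Wistar rat cerebral cortex membranes in 120 mM NaCl, 2.5 mM KCl, 1 mM CaCl2, 1 mM MgCl2, 50 mM Tris-HCl pH 7.4. Incubated with [3H]cytisine plus compounds, 4 °C, 75 min. Filtered and counted by liquid scintillation. Nonspecific binding defined with 100 µM (−)-nicotine.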
Neuronal acetylcholine receptor; alpha4/beta2, sequence (P09483 whole entry): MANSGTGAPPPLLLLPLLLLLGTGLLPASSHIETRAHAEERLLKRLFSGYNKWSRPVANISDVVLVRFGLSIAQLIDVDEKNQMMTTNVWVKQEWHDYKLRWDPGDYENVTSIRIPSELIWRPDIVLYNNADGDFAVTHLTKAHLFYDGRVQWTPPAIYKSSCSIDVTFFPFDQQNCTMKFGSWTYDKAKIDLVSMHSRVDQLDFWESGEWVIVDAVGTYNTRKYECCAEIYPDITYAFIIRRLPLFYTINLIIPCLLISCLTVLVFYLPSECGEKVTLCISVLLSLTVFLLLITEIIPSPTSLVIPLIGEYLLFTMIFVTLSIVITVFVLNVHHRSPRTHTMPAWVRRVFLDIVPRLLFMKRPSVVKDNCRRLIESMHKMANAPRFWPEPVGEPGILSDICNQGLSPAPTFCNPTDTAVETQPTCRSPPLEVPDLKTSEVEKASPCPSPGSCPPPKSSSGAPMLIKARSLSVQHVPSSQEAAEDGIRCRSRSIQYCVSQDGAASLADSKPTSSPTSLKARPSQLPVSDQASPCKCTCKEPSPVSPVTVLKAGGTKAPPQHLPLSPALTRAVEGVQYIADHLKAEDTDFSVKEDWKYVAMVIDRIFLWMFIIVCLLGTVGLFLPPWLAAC
Neuronal acetylcholine receptor; alpha4/beta2, sequence (P12390 whole entry): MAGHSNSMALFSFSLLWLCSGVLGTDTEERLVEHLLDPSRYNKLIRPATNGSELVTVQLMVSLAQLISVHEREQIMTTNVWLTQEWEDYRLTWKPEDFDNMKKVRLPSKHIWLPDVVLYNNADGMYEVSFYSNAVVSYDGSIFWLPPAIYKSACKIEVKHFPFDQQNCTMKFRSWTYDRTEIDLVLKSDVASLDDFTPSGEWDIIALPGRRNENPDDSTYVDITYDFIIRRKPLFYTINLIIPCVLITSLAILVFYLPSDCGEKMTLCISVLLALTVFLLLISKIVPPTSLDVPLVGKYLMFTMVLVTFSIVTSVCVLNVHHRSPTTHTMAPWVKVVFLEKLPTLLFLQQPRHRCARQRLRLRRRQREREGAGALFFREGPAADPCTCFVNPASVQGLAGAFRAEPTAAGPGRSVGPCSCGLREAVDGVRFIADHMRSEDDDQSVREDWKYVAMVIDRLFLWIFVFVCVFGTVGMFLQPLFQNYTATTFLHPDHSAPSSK

The nature of series [5]: Brain permeability is determined by ratio of concentration of compound in brain to that of in plasma (CB/CP) 2 hrs after oral dosing of 10.0 mg/kg (N=3). Type of series: ADME, organism-based. Also noted: dose 10 mg/kg, route oral. The note with it: rat, read-out: Permeability. Summed up:
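Rats (N=3) given a single 10 mg/kg oral dose. Brain and plasma concentrations measured 2 h after dosing, and the brain/plasma ratio (CB/CP) calculated. Reported as mean ± SD.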

Series [6] can be described thus: Inhibition of [125I]alpha-bungarotoxin binding to nicotinic acetylcholine receptor […]-delta-gamma from BC3H1 cells. Type of series: cell-based, Mus musculus. The note with it: bc3h-1. Summed up: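 BC3H1 muscle cells grown in DMEM with 4 mM L-glutamine and 20% FBS. Membranes from confluent cells washed in HEPES-buffered saline, pH 7.5. Incubated with [125I]-α-bungarotoxin plus compounds, 37 °C, 3 h, then filtered. Nonspecific binding defined with […].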

Series [7] is described as follows: Maximum plasma concentration after peroral dosing of 10.0 mg/kg in rats (N=4). It is filed as ADME, organism-based. On the set-up: dose 10 mg/kg, route oral. The settings on record: rat, po. Summed up:
as §2

Series [8] is described as follows: Maximum plasma concentration after peroral dosing of 1.0 mg/kg in rats (N=4). Also noted: dose 1 mg/kg, route oral. Type of series: ADME, organism-based. The settings on record: rat, po. Summed up: as §2
Series [9] can be described thus: Oral bioavailability of compound after peroral dosing of 10.0 mg/kg in rats (N=4). It is filed as ADME, organism-based. The settings on record: rat, in vivo, read-out: BA.
The nature of series [10]: Area under plasma concentration time curve 24 hours after peroral dosing of 10.0 mg/kg (AUC) in rats (N=4). It is filed as ADME, organism-based. Also noted: dose 10 mg/kg, route oral. The settings on record: rat, po. Summed up:
as §2

A short description of series [11]: Oral bioavailability of compound after peroral dosing of 1.0 mg/kg in rats (N=4). It is filed as ADME, organism-based. The settings on record: rat, in vivo, read-out: BA.
Series [12] is described as follows: Brain permeability is determined by ratio of concentration of compound in brain to that of in plasma (CB/CP) 1 hr after subcutaneous dosing of 1.0 mg/kg (N=3). The settings on record: rat, sc, read-out: Permeability. Type of series: ADME, organism-based. Also noted: dose 1 mg/kg, route subcutaneous. The method, boiled down: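 Rats (N=3) given a single 1 mg/kg sc dose. Brain and plasma concentrations measured 1 h later, and the brain/plasma ratio (CB/CP) calculated. Reported as mean ± SD.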

A short description of series [13]: Half-life of plasma concentration after intravenous dosing of 1 mg/kg in rats (N=4). The settings on record: rat.

As a reminder, the Ki is the equilibrium dissociation constant of an inhibitor or competing ligand from its target. As usually defined, the IC50 is the concentration that gives 50% inhibition. A lower IC50 goes with inhibition by little substance. The AUC is the area under the concentration-time curve, a measure of exposure. Read a high AUC as more exposure. By Cmax is commonly meant the peak of the concentration-time curve. For orientation: half-life means the time in which the quantity being followed falls by half.

T1 sequence (Q05941 whole entry): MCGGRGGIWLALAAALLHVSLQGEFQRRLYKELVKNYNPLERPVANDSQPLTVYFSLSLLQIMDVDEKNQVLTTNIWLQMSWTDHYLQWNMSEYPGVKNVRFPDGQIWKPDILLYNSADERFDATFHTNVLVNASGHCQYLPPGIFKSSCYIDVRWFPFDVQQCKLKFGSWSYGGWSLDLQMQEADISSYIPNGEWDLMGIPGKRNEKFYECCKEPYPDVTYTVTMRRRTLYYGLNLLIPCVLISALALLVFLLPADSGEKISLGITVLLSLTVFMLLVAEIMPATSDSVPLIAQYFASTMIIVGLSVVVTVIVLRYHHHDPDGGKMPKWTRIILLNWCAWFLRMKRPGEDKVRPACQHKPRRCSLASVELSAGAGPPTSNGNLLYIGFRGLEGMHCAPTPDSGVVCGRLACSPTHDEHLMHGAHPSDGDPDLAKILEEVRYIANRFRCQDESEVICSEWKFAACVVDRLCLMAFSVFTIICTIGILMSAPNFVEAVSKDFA

`c1ccc2sc(CO[C@@H]3CN4CCC3CC4)cc2c1` registered a Ki in series [1] of 0.013 µM.
Regarding `O=C1O[C@]2(CN3CCC2CC3)CN1c1nc2ccccc2s1`, the inhibitory constant (Ki) in [1] is 0.43 µM.
In series [2], `O=C1O[C@]2(CN3CCC2CC3)CN1c1nc2ccccc2o1` registered an IC50 above 1 µM.
On to `N#Cc1ccc(N2C[C@@]3(CN4CCC3CC4)OC2=O)s1`, for which the inhibitory constant (Ki) in series [1] is 0.085 µM.
In turn, `O=C1O[C@]2(CN3CCC2CC3)CN1c1cc2ccccc2o1` showed a Ki in series [1] of 0.37 µM.
In series [2], `O=C1OC2(CN3CCC2CC3)CN1c1ccccc1` (stereo unspecified) gave an IC50 above 1 µM.
Consider `CC(C)c1ccc(N2C[C@@]3(CN4CCC3CC4)OC2=O)s1`, for which the affinity in [1], expressed as Ki, was 0.065 µM.
Take `O=C1O[C@]2(CN3CCC2CC3)CN1c1ccsc1`: the IC50 in series [2] is above 1 µM.
`O=C1O[C@]2(CN3CCC2CC3)CN1c1ccc(Br)s1` yielded a Ki in series [1] of 0.004 µM.
For `Cc1cc(N2C[C@@]3(CN4CCC3CC4)OC2=O)sc1C`, the IC50 in series [2] was above 1 µM.
Regarding `Cc1ccc(N2C[C@@]3(CN4CCC3CC4)OC2=O)s1`, affinity in series [1] was put at a Ki of 0.012 µM.
Turning to `CC(O)c1ccc(N2C[C@@]3(CN4CCC3CC4)OC2=O)s1` (stereo partly specified), in series [1], the Ki came to 0.145 µM.
In turn, `O=C1O[C@]2(CN3CCC2CC3)CN1c1cc2ccccc2s1` displayed a Ki in series [1] of 0.075 µM.
In series [2], `Cc1csc(N2C[C@@]3(CN4CCC3CC4)OC2=O)c1` showed an IC50 above 1 µM.
`O=C1O[C@@]2(CN3CCC2CC3)CN1c1cc2ccccc2s1`: the IC50 in [2] is above 1 µM.
The compound `O=C1O[C@]2(CN3CCC2CC3)CN1c1ccc2ccccc2c1` displayed a Ki in series [1] of 0.031 µM.
`O=C1O[C@]2(CN3CCC2CC3)CN1c1ccc(Cl)s1`: the AUC at 24 h came to 0.224 µg·h/mL in [3] and 4.64 µg·h/mL in [10]. Moreover, the results for the Ki in series [4] and in [1] were 1.8 µM and 0.009 µM, respectively. In series [5], the Kp at 2 h amounted to 59. In series [6], this compound had an IC50 above 10 µM. Besides, the Cmax in [7] turned out to be 0.997 µg/mL; in series [8], 0.056 µg/mL. The results for the bioavailability in series [9] and in [11] were 108% and 52%, respectively.
`O=C1NC[C@@]2(CN3CCC2CC3)O1` showed an IC50 in series [6] above 10 µM. In [7], this compound gave a Cmax of 1.58 µg/mL. Besides, in series [9], the bioavailability was found to be 103%. This compound gave an exposure (AUC) at 24 h in [10] of 5.39 µg·h/mL. In addition, in series [12], the Kp at 1 h came to 0.76.
As to `O=C1O[C@]2(CN3CCC2CC3)CN1c1ccccn1`, in series [2], the IC50 was above 1 µM.
In turn, `O=C1O[C@@]2(CN3CCC2CC3)CN1c1ccc2ccccc2c1` returned a Ki in [1] of 0.205 µM.
`O=C1O[C@]2(CN3CCC2CC3)CN1c1cccs1` returned a Ki in series [1] of 0.08 µM.
For `CCc1ccc(N2C[C@@]3(CN4CCC3CC4)OC2=O)s1`, in series [1], affinity was put at a Ki of 0.021 µM.
For `CC(=O)c1ccc(N2C[C@@]3(CN4CCC3CC4)OC2=O)s1`, the affinity in [1], expressed as Ki, was 0.19 µM.
In [2], `Cc1ccsc1N1C[C@@]2(CN3CCC2CC3)OC1=O` gave an IC50 above 1 µM.
`O=C(CC1CN2CCC1CC2)c1cc2ccccc2s1` (single isomer, unassigned; (+)): the inhibition constant (Ki) in series [1] came out at 0.065 µM.
`COc1ccc(/C=C2\CCCN=C2c2cccnc2)c(OC)c1` [GTS-21]: the inhibition constant (Ki) in series [4] is 0.084 µM; in series [1] it was 0.22 µM. The half-life in [13] was 28.2 min. Moreover, the Kp at 2 h in series [5] was below 0.3. This compound came in with an IC50 in series [6] above 10 µM. In addition, the highest level in series [7] (Cmax) was 0.138 µg/mL. Also, the bioavailability in series [9] was determined as 14%. This compound showed an AUC at 24 h in series [10] of 0.453 µg·h/mL.

These data come from ChEMBL document CHEMBL1143582, “Discovery of the alpha7 nicotinic acetylcholine receptor agonists. (R)-3'-(5-Chlorothiophen-2-yl)spiro-1-azabicyclo[2.2.2]octane-3,5'-[1',3']oxazolidin-2'-one as a novel, potent, selective, and orally bioavailable ligand” (J Med Chem, 2005).
